High-throughput results from PubChem BioAssay.
CAL PDZ FP-1: untagged CAL PDZ binding inhibitors, primary screen, biochemical, fluorescence polarization, HTS; inhibition, % at 24.9 µM; 300,000 tested, 0.92% active; purified CAL PDZ, TMR-peptide fluorescence polarization, 1 h;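 active = mean inhibition of at least 30% with at least half of replicates also reaching 30%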
DDE Tn7 FP inh: inhibitors of Tn7 peptide binding to fibrin DD(E), primary screen, biochemical, fluorescence polarization, human fibrin, Tn7 probe. Fibrinogen beta chain (Homo sapiens), P02675. FP displacement of FITC-Tn7 peptide from fibrin DD(E); 0% = median of compound wells per plate. inhibition, % at 8.3 µM. 370,000 tested, 0.13% active. AID 720508, 2013;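 active = inhibition above the mean of compounds falling within the control limits plus 3 SD of them, cut at about 14% in these data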
Target sequence (P02675 whole entry, looked up): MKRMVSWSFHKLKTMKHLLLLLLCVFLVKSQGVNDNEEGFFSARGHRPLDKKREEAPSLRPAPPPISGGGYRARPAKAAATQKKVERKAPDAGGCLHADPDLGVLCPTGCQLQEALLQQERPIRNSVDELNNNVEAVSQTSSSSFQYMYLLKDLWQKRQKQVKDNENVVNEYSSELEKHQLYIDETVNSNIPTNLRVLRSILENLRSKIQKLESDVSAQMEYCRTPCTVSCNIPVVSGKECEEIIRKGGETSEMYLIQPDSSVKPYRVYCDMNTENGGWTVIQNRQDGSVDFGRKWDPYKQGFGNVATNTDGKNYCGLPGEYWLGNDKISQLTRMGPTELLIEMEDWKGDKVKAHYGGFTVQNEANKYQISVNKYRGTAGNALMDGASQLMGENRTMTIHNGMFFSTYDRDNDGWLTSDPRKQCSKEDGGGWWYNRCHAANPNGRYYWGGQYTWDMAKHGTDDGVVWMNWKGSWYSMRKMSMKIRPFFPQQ
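Test system: human clot-derived fibrin DD(E) complex / Quantity: 2 µM final DD(E) protein / Incubation: 10 min plus 3 h, room temperature / Measured by: fluorescence polarization / Benchmarks: high control of 10 µM Aha-Tn7 peptide / Replicates: singlicate testing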
CAL PDZ FP-2: CAL PDZ peptide-binding inhibitors, primary screen, biochemical, fluorescence polarization, Cer-tagged CAL PDZ, HTS; Golgi-associated PDZ and coiled-coil motif-containing protein (Homo sapiens), Q9HD26; purified CAL PDZ, TMR-peptide fluorescence polarization, 1 h; inhibition, % at 20 µM; 330,000 tested, 0.02% active; AID 504414, 2011;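 active = highest replicate inhibition of at least 40%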
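Material: tagged CAL PDZ domain; buffer or medium: 25 mM sodium phosphate pH 7.4, 150 mM NaCl, TCEP, IgG, Thesit; compound dosing: single point, 20 µM; schedule: 1 h incubation at room temperature before polarization reading; measured by: FP readout, S and P plane fluorescence; read-out basis: percent inhibition from loss of millipolarization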
DDE Tn6 FP inh: inhibitors of Tn6 peptide binding to fibrin DD(E), primary screen, biochemical, fluorescence polarization, human fibrin, Tn6 probe | Fibrin DD(E) TRITC-Tn6 fluorescence polarization displacement | inhibition, % at 8.3 µM | 370,000 tested, 0.21% active | AID 720509, 2013;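 active = inhibition above a per-campaign cutoff: mean of compounds within control limits plus 3 SD, cut at about 15% in these data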
Arrestin-AP2 inh: inhibitors of beta-arrestin/AP2 binding, primary screen, biochemical, GPCR trafficking, flow cytometry; AID 504490, 2011; FITC-arrestin peptide / GST-AP2 beads; AP2 beta2 appendage carries R879A mutation; 340,000 tested, 0.31% active; inhibition, % at 10 µM; beta-arrestin 1 C-terminal peptide binding to AP2 beta2-adaptin appendage (human);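 active = inhibition above a set limit, near 3 SD of compounds lacking own fluorescence, cut at about 54% in these data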
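System: GST-AP2 R879A glutathione beads; medium: PBS, Tween 20 0.05%, BSA 0.1%; reagent: fluorescein-tagged arrestin peptide at 50 nM final; schedule: pre-incubation 12 min, peptide binding 1 h, room temperature; detection: flow cytometry, FL1 (488/535 nm); read-out: inhibition as reduced fluorescein signal on beads, percent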
Hits are given with their value. Compounds with a hit are over-represented: about 1.4% of the library has one in this group of screens.

Results for CCCCOCCCNC(=O)C[C@H]1C[C@@]2(C(=O)OC)C(=C[C@H](COCc3ccccc3)O[C@@H]2C)N(CCc2ccc(OC)c(OC)c2)C1=O ?
DDE Tn7 FP inh: inactive; DDE Tn6 FP inh: inactive

Results for CN1CC=C(c2ccccc2)N(c2ccccc2)C1=O ?
DDE Tn7 FP inh: inactive; DDE Tn6 FP inh: inactive

Results for CCCCC(=O)N1CCC(NS(=O)(=O)c2ccc3c(c2)CCN3C(C)=O)CC1 ?
DDE Tn7 FP inh: inactive; DDE Tn6 FP inh: inactive

Results for CC(CC(=O)O)CC(=O)Nc1nncs1 (stereo not given) ?
CAL PDZ FP-1: 53; DDE Tn7 FP inh: inactive; CAL PDZ FP-2: inactive; DDE Tn6 FP inh: inactive; Arrestin-AP2 inh: inactive

How did O=C(c1ccc2nccnc2c1)N1CCCC(Nc2ccc(F)c(F)c2)C1 (stereo not given) do in these assays?
CAL PDZ FP-1: 51; DDE Tn7 FP inh: inactive; CAL PDZ FP-2: inactive; DDE Tn6 FP inh: inactive; Arrestin-AP2 inh: inactive

What do the screens show for `CSc1c(N(C)C)c(=O)c1=S`?
DDE Tn7 FP inh: inactive; DDE Tn6 FP inh: inactive

How did Cc1cccc(N(CC(=O)NCc2ccc3c(c2)OCO3)C(=O)CCC(=O)Nc2ccccn2)c1C do in these assays?
CAL PDZ FP-1: 92; DDE Tn7 FP inh: inactive; CAL PDZ FP-2: inactive; DDE Tn6 FP inh: inactive; Arrestin-AP2 inh: inactive

What do the screens show for `CC(C)(C)c1ccc(-c2noc(CCC(=O)NC3CC3)n2)cc1`?
DDE Tn7 FP inh: inactive; DDE Tn6 FP inh: inactive

Results for Cc1ccc(SCC(=O)OCC(=O)NCC2CCCCC2)cc1C ?
CAL PDZ FP-1: inactive; DDE Tn7 FP inh: inactive; CAL PDZ FP-2: inactive; DDE Tn6 FP inh: inactive; Arrestin-AP2 inh: inactive

Results for COC(=O)Cc1cc(=O)oc2cc(OC)ccc12 ?
CAL PDZ FP-1: inactive; DDE Tn7 FP inh: inactive; CAL PDZ FP-2: inactive; DDE Tn6 FP inh: inactive; Arrestin-AP2 inh: inactive

Results for CC(C)Cc1nc2oc3c(Cl)ncnc3c2c2c1CCCC2 ?
DDE Tn7 FP inh: inactive; CAL PDZ FP-2: inactive; DDE Tn6 FP inh: inactive; Arrestin-AP2 inh: inactive

How did CCOC(=O)C1=NOC(C(C)=O)(C(=O)NC2CCCC2)C1 (stereo not given) do in these assays?
DDE Tn7 FP inh: inactive; DDE Tn6 FP inh: inactive

What do the screens show for `O=C(NNS(=O)(=O)c1ccccc1[N+](=O)[O-])c1cccc(Br)c1`?
CAL PDZ FP-1: 51; DDE Tn7 FP inh: inactive; CAL PDZ FP-2: inactive; DDE Tn6 FP inh: inactive; Arrestin-AP2 inh: inactive

How did COC(=O)c1ccccc1C(=O)c1cccc2ccccc12 do in these assays?
CAL PDZ FP-1: inactive; DDE Tn7 FP inh: inactive; CAL PDZ FP-2: inactive; DDE Tn6 FP inh: inactive; Arrestin-AP2 inh: inactive

How did O=C(Cn1cccc1C(=O)c1ccccc1)NCc1ccccc1Cl do in these assays?
CAL PDZ FP-1: active; DDE Tn7 FP inh: inactive; CAL PDZ FP-2: inactive; DDE Tn6 FP inh: inactive; Arrestin-AP2 inh: inactive

How did O=C1C2C3CC(C(Br)C3Br)C2C(=O)N1c1ccccn1 (stereo not given) do in these assays?
CAL PDZ FP-1: 44; DDE Tn7 FP inh: inactive; CAL PDZ FP-2: inactive; DDE Tn6 FP inh: inactive; Arrestin-AP2 inh: inactive

Results for CCOC(=O)N1CCN(C(=O)C[C@@H]2C(=O)N(CCc3ccc(Cl)cc3)/C3=C/CCCCC[C@@]32C(=O)OCC)CC1 ?
DDE Tn7 FP inh: inactive; DDE Tn6 FP inh: inactive

Results for CCOC(=O)C1CCN(C(=O)CCS(=O)(=O)c2ccc3c(c2)n(C)c(=O)c(=O)n3C)CC1 ?
CAL PDZ FP-1: 52; DDE Tn7 FP inh: inactive; CAL PDZ FP-2: inactive; DDE Tn6 FP inh: inactive; Arrestin-AP2 inh: inactive

What do the screens show for `CCOc1ccccc1C(=O)NCC(=O)OCc1csc(CC(=O)Nc2ccc(C)cc2)n1`?
CAL PDZ FP-1: 65; DDE Tn7 FP inh: inactive; CAL PDZ FP-2: inactive; DDE Tn6 FP inh: inactive; Arrestin-AP2 inh: inactive
